ChEMBL document CHEMBL2380254, “Optimization of tocotrienols as antiproliferative and antimigratory leads” (Eur J Med Chem, 2013)
Calls of active or inactive are those of the source. The rule behind the calls is not given here.

How the values were obtained:
[1] = tested on: Mus musculus; test: Toxicity in BALB/c mouse allografted with mouse +SA cells assessed as body weight change at 0.5 mg, iv administered on day 40 post challenge for 14 days; type: organism-based, +SA cell; conditions: in vivo, 336 h
Summary of the method: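 Female BALB/c mice, 3–4 months old, received 1×10^6 +SA cells in 0.1 mL medium into the #4 mammary fat pad. About 40 days later, once tumors were palpable, daily tail-vein injections began for 14 days: 0.5 mg in 0.1 mL propylene glycol/DMSO (1:1), with vehicle controls. Body weight was recorded every other day, with 14–15 mice per group. Analysis used ANOVA with Duncan's test.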

[2] = tested on: +SA cell; test: Antitumor activity against mouse +SA cells allografted in BALB/c mouse assessed as reduction in tumor volume at 0.5 mg, iv administered on day 40 post challenge for 14 days; type: functional, organism-based
Summary of the method: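 Female BALB/c mice, 3–4 months old, given 1 × 10^6 +SA cells into the #4 mammary fat pad under ketamine/xylazine. About 40 days later, once tumors were palpable, 0.5 mg in 0.1 mL propylene glycol/DMSO (1:1) by daily tail-vein injection for 14 days; vehicle controls. Caliper volume L×W²/2 and body weight recorded every other day. 14–15 mice/group; ANOVA with Duncan's test.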

[3] = tested on: MCF-10A; test: Antiproliferative activity against human MCF10A cells by MTT assay; type: cell-based
Summary of the method: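 MCF10A kept in DMEM/F12 with 5% horse serum, hydrocortisone, cholera toxin, insulin and EGF, plated at 10 × 10^4 cells/well. Compounds from DMSO stock (final DMSO <0.1%, equal across groups) fed in serum-free media. Viable cell number by MTT; IC50 by non-linear regression.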

[4] = tested on: OVCAR-8; test: Growth inhibition of human OVCAR8 cells after 48 hrs by sulforhodamine B assay; type: functional; conditions: OVCAR-8, 48 h
Summary of the method: (§1)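 NCI-60 panel cells grown in RPMI 1640 with 5% FBS and 2 mM L-glutamine, seeded at 5000–40,000 cells/well and preincubated 24 h. Five 10-fold dilutions (0.001–100 µM) from DMSO stocks were added for 48 h at 37 °C. Adherent cells were fixed with cold TCA (10% final) for 60 min at 4 °C, stained with 0.4% SRB, and read at 515 nm. GI50 was set where 100×(T−T0)/(C−T0)=50.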

[5] = tested on: MCF7; test: Growth inhibition of human MCF7 cells after 48 hrs by sulforhodamine B assay; type: functional; conditions: MCF7, 48 h; summary of the method: as §1
[6] = tested on: SK-MEL-5; test: Growth inhibition of human SK-MEL-5 cells after 48 hrs by sulforhodamine B assay; type: functional; conditions: SK-MEL-5, 48 h; summary of the method: as §1
[7] = tested on: MCF-10A; test: Selectivity index, ratio of IC50 for human MCF10A cells to ratio of IC50 for mouse +SA cells; type: functional
Summary of the method: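 Index is the IC50 in MCF10A divided by the IC50 in +SA. +SA cells were kept in serum-free DMEM/F12 defined medium and given BSA-conjugated compounds at 0–40 µM (DMSO <0.1%). MCF10A cells were plated at 10×10^4 cells/well and fed compounds in serum-free medium.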

[8] = tested on: SK-MEL-28; test: Growth inhibition of human SK-MEL-28 cells after 48 hrs by sulforhodamine B assay; type: functional; conditions: SK-MEL-28, 48 h; summary of the method: as §1
[9] = tested on: SNB-75; test: Growth inhibition of human SNB75 cells after 48 hrs by sulforhodamine B assay; type: functional; conditions: SNB-75, 48 h
Summary of the method: (§2)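 NCI-60 five-dose screen. Cells were grown in RPMI 1640 with 5% FBS and 2 mM L-glutamine, plated at 5000–40,000 cells/well and incubated 24 h before dosing, with T0 plates TCA-fixed. DMSO stocks were diluted to doses of […] and exposed 48 h at 37 °C, 5% CO2. Cells were fixed with cold TCA (final 10%, 60 min, 4 °C), stained with 0.4% SRB in 1% acetic acid for 10 min, solubilized in 10 mM trizma base and read at 515 nm. GI50 is where 100×(T−T0)/(C−T0)=50.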

[10] = tested on: MDA-MB-231; test: Antimigratory activity against human MDA-MB-231 cells after 24 hrs by wound-healing assay; type: functional, cell-based; conditions: MDA-MB-231, 24 h
Summary of the method: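 MDA-MB-231 in RPMI 1640 with 10% FBS grown to >95% confluent monolayer, scratched with a pipette tip and washed. Then 24 h exposure in 0.5% serum at five non-toxic concentrations in DMSO, triplicate, DMSO as negative control. Diff Quick fixed and stained; migrated cells counted in ≥3 random 40× fields. IC50 = concentration inhibiting migration of 50% of cells.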

[11] = tested on: K562; test: Growth inhibition of human K562 cells after 48 hrs by sulforhodamine B assay; type: functional; conditions: K562, 48 h
Summary of the method: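 NCI-60 screen: cells in RPMI 1640 with 5% FBS and 2 mM glutamine, 5000–40,000 cells/well, preincubated 24 h. Five concentrations (10-fold dilutions; 100 to 0.001 µM) applied for 48 h at 37 °C. TCA fixation, SRB stain, absorbance at 515 nm. Time-zero plates included; GI50 where 100×(T−T0)/(C−T0)=50.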

[12] = tested on: SW-620; test: Growth inhibition of human SW620 cells after 48 hrs by sulforhodamine B assay; type: functional; conditions: SW-620, 48 h; summary of the method: as §2

COc1ccc(CCNCc2c(O)c(C)c(C)c3c2CC[C@@](C)(CC/C=C(\C)CC/C=C(\C)CCC=C(C)C)O3)cc1OC
Activity [1]: Non-toxic
Activity [2]: Active

CC(C)=CCC/C(C)=C/CC/C(C)=C/CC[C@]1(C)CCc2c3c(cc(C)c2O1)OCN(CCCCCCCCO)C3
IC50 [3]: 1.7 µM
GI50 [4]: 4.46 µM
GI50 [5]: 515 nM
GI50 [6]: 2760 nM
Ratio IC50 [7]: 2.15
GI50 [8]: 3430 nM
GI50 [9]: 4.11 µM
IC50 [10]: 4.9 µM
GI50 [11]: 772 nM

CC(C)=CCC/C(C)=C/CC/C(C)=C/CC[C@]1(C)CCc2c3c(c(C)c(C)c2O1)OCN(CCCCO)C3
GI50 [4]: > 10 µM
GI50 [5]: 1780 nM
GI50 [6]: > 10000 nM
GI50 [8]: > 10000 nM
GI50 [9]: 9.35 µM
IC50 [10]: 10.7 µM
GI50 [11]: 2460 nM

CC(C)=CCC/C(C)=C/CC/C(C)=C/CC[C@]1(C)CCc2c3c(cc(C)c2O1)OCN(C1CCN(Cc2ccccc2)CC1)C3
GI50 [4]: 1.4 µM
GI50 [5]: 1590 nM
GI50 [12]: 480 nM
GI50 [8]: 2010 nM
GI50 [9]: 1.67 µM

CC(C)=CCC/C(C)=C/CC/C(C)=C/CC[C@]1(C)CCc2c3c(cc(C)c2O1)OCN(CCCCCCO)C3
IC50 [3]: 2.5 µM
GI50 [4]: 4.45 µM
GI50 [5]: 579 nM
GI50 [6]: 2500 nM
Ratio IC50 [7]: 1.92
GI50 [8]: 2010 nM
GI50 [9]: 3.14 µM
IC50 [10]: 1.5 µM
GI50 [11]: 810 nM

CC(C)=CCC/C(C)=C/CC/C(C)=C/CC[C@]1(C)CCc2c3c(c(C)c(C)c2O1)OCN(CCCCCCO)C3
GI50 [4]: 3.06 µM
GI50 [5]: 2730 nM
GI50 [6]: 2880 nM
GI50 [8]: 2760 nM
GI50 [9]: 2.46 µM
GI50 [11]: 2960 nM

CC(C)=CCC/C(C)=C/CC/C(C)=C/CC[C@]1(C)CCc2c3c(c(C)c(C)c2O1)OCN(CCc1ccc(O)cc1)C3
IC50 [3]: 8.5 µM
Ratio IC50 [7]: 5.67
IC50 [10]: 4.5 µM

COc1ccc(CCN2COc3c(C)c(C)c4c(c3C2)CC[C@@](C)(CC/C=C(\C)CC/C=C(\C)CCC=C(C)C)O4)cc1OC
IC50 [3]: 0.7 µM
Ratio IC50 [7]: 0.39

CC(C)=CCC/C(C)=C/CC/C(C)=C/CC[C@]1(C)CCc2c3c(cc(C)c2O1)OCN(CCCCCO)C3
IC50 [3]: 4.6 µM
GI50 [4]: 6.39 µM
GI50 [5]: 3740 nM
Ratio IC50 [7]: 6.57
GI50 [12]: 6050 nM
GI50 [8]: 5890 nM
GI50 [9]: 4.03 µM

CC(C)=CCC/C(C)=C/CC/C(C)=C/CC[C@]1(C)CCc2cc(O)c(C)c(C)c2O1 [GAMMA-TOCOTRIENOL]
IC50 [3]: 4.4 µM
Ratio IC50 [7]: 1.1
Activity [1]: Non-toxic
Activity [2]: inactive
IC50 [10]: > 40 µM

CC(C)=CCC/C(C)=C/CC/C(C)=C/CC[C@]1(C)CCc2c3c(cc(C)c2O1)OCN(CCc1ccc(O)cc1)C3
IC50 [3]: 1.9 µM
GI50 [4]: 5.84 µM
GI50 [5]: 1280 nM
GI50 [6]: 5420 nM
Ratio IC50 [7]: 2.09
GI50 [12]: 1590 nM
GI50 [8]: 5590 nM
GI50 [9]: 4.74 µM
IC50 [10]: 2.4 µM

CC(C)=CCC/C(C)=C/CC/C(C)=C/CC[C@]1(C)CCc2c3c(cc(C)c2O1)OCN(CCCCO)C3
IC50 [3]: 4.2 µM
GI50 [6]: 14500 nM
Ratio IC50 [7]: 2.34
IC50 [10]: 2.2 µM
GI50 [11]: 7420 nM

CC(C)=CCC/C(C)=C/CC/C(C)=C/CC[C@]1(C)CCc2c3c(c(C)c(C)c2O1)OCN(CCCCCCCCO)C3
IC50 [3]: 2 µM
GI50 [4]: 2.67 µM
GI50 [5]: 2590 nM
GI50 [6]: 2900 nM
Ratio IC50 [7]: 1.43
GI50 [8]: 2620 nM
GI50 [9]: 2.38 µM
IC50 [10]: 4.7 µM
GI50 [11]: 3500 nM

COc1ccc(CCN2COc3cc(C)c4c(c3C2)CC[C@@](C)(CC/C=C(\C)CC/C=C(\C)CCC=C(C)C)O4)cc1OC
GI50 [4]: 2.2 µM
GI50 [5]: 1540 nM
GI50 [12]: 2000 nM
GI50 [8]: 1750 nM
GI50 [9]: 1.2 µM

CC(C)=CCC/C(C)=C/CC/C(C)=C/CC[C@]1(C)CCc2c3c(cc(C)c2O1)OCN(CCCO)C3
IC50 [3]: 6.5 µM
GI50 [4]: 1.95 µM
GI50 [5]: 1660 nM
Ratio IC50 [7]: 3.61
GI50 [12]: 1830 nM
GI50 [8]: 1780 nM
GI50 [9]: 1.29 µM
IC50 [10]: 6 µM

CC(C)=CCC/C(C)=C/CC/C(C)=C/CC[C@]1(C)CCc2c3c(cc(C)c2O1)OCN(CCCCCCCCCCO)C3
IC50 [10]: 7.2 µM

CC(C)=CCC/C(C)=C/CC/C(C)=C/CC[C@]1(C)CCc2c3c(c(C)c(C)c2O1)OCN(CCCCCO)C3
IC50 [3]: 8.9 µM
GI50 [4]: 6.39 µM
GI50 [5]: 3740 nM
Ratio IC50 [7]: 5.24
GI50 [12]: 6050 nM
GI50 [8]: 5890 nM
GI50 [9]: 4.03 µM
